The values below come from ChEMBL document CHEMBL1275312, “Synthesis of new pyrrolo[2,3-d]pyrimidine derivatives as antibacterial and antifungal agents” (2010).

Common to all, as to format: functional
One assay relates to Candida albicans. The assay is described as follows: Antimicrobial activity against Candida albicans ATCC 10145 at 5 mg/ml after 48 hrs by agar well diffusion assay. Particulars: ATCC 10145, 48 h, read-out: IZ. The procedure, abridged:
(§1)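 Agar well diffusion against S. aureus NCTC-7447 and E. coli NCTC-10416 (maintained on Mueller-Hinton agar, 24 h, 37 ± 1 °C) and C. albicans ATCC-10145 (Sabouraud dextrose agar, 48 h, 28 ± 1 °C). Inocula: colonies suspended in 5 mL sterile saline. Wells pre-incubated 1 h in refrigerator, then incubated 24 h at 37 °C (bacteria) or 48 h at 28 °C (fungi). Inhibition zone diameter measured. DMSO blank.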
For orientation: A growth-free zone around the sample is the usual read-out of agar diffusion tests.

Assay [1] relates to Escherichia coli. The assay is described as follows: Antimicrobial activity against Escherichia coli NCTC 10416 at 5 mg/ml after 24 hrs by agar well diffusion assay. The note with it: NCTC 10416, 24 h, read-out: IZ. In short, it runs like this:
as §1

The test system of assay [2] is Escherichia coli. The experiment in a line: Antimicrobial activity against Escherichia coli NCTC 10416 by twofold serial dilution method. In short, it runs like this:
(§2)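 MIC by two-fold serial dilution, limited to compounds giving inhibition zones of at least 18 mm in the well diffusion screen. Strains: S. aureus NCTC-7447 and E. coli NCTC-10416 on Mueller-Hinton agar at 37 ± 1 °C; C. albicans ATCC-10145 on Sabouraud dextrose agar at 28 ± 1 °C. Inocula were colony suspensions in sterile saline. MIC taken as the lowest concentration (highest dilution) inhibiting growth.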

Assay [3] concerns Staphylococcus aureus. The assay is described as follows: Antimicrobial activity against Staphylococcus aureus NCTC 7447 at 5 mg/ml after 24 hrs by agar well diffusion assay. The note with it: NCTC 7447, 24 h, read-out: IZ. The procedure, abridged:
as §1

For assay [4], the system named is Staphylococcus aureus. The experiment in a line: Antimicrobial activity against Staphylococcus aureus NCTC 7447 by twofold serial dilution method. The procedure, abridged:
as §2

SMILES strings stand for the structures. Values after ≈ are worked out from the molar mass of the structure shown.

By MIC is commonly meant the smallest concentration in the dilution series that meets the test's criterion for growth inhibition. Consider `Cc1ccc(-c2cc3c(N)nc(N)nc3n2-c2ccccc2)cc1`, for which the values for the zone of inhibition at 5000 µg/mL in the assay on Candida albicans, in the assay with Escherichia coli [1] and in the assay with Staphylococcus aureus [3] were 23 mm, 19 mm and 25 mm, respectively. Also, the results for the MIC in the assay with Escherichia coli [2] and against Staphylococcus aureus [4] were 2500 µg/mL (≈ 7.93 mM) and 620 µg/mL (≈ 1.97 mM), respectively.
As to `N=c1c2cc(-c3ccc(Br)cc3)n(-c3ccccc3)c2ncn1N`, the zone of inhibition at 5000 µg/mL in the assay with Candida albicans is 27 mm; in the assay on Escherichia coli [1] it was 27 mm; in the assay with Staphylococcus aureus [3], 25 mm. Also, the minimal inhibitory concentration (MIC) against Escherichia coli [2] came out at 1250 µg/mL (≈ 3.29 mM); against Staphylococcus aureus [4], 310 µg/mL (≈ 0.815 mM).
Take `N=c1c2cc(-c3ccc(Cl)cc3)n(-c3ccccc3)c2ncn1N`: the zone of inhibition at 5000 µg/mL in the assay on Candida albicans turned out to be 27 mm; in the assay with Escherichia coli [1], 22 mm; with Staphylococcus aureus [3] it was 21 mm. Moreover, the MIC against Escherichia coli [2] turned out to be 1250 µg/mL (≈ 3.72 mM); with Staphylococcus aureus [4], 310 µg/mL (≈ 0.923 mM).
For `Cc1ccc(-c2cc3c(=N)n(N)cnc3n2-c2ccccc2)cc1` the same measures were 21 mm, 20 mm, 21 mm, 2500 µg/mL (≈ 7.93 mM) and 620 µg/mL (≈ 1.97 mM).
As for `N=c1c2cc(-c3ccc(F)cc3)n(-c3ccccc3)c2ncn1N`, the results for the zone of inhibition at 5000 µg/mL with Candida albicans, in the assay with Escherichia coli [1] and with Staphylococcus aureus [3] were 15 mm, 15 mm and 17 mm, respectively.
Turning to `c1ccc(-c2cc3c(ncn4ncnc34)n2-c2ccccc2)cc1`, the zone of inhibition at 5000 µg/mL in the assay with Candida albicans was 17 mm; with Escherichia coli [1] it was 16 mm; with Staphylococcus aureus [3] it was 13 mm.
In the case of `Brc1ccc(-c2cc3c(ncn4ncnc34)n2-c2ccccc2)cc1`, the zone of inhibition at 5000 µg/mL worked out at 19 mm in the assay with Candida albicans, 14 mm in the assay with Escherichia coli [1] and 19 mm in the assay on Staphylococcus aureus [3].
With `Clc1ccc(-c2cc3c(ncn4ncnc34)n2-c2ccccc2)cc1`, the zone of inhibition at 5000 µg/mL in the assay with Candida albicans came to 18 mm; in the assay with Escherichia coli [1], 18 mm; in the assay with Staphylococcus aureus [3], 17.5 mm.
As for `Cc1ccc(-c2cc3c(ncn4ncnc34)n2-c2ccccc2)cc1`, the zone of inhibition at 5000 µg/mL in the assay with Candida albicans worked out at 11 mm.
On to `Fc1ccc(-c2cc3c(ncn4ncnc34)n2-c2ccccc2)cc1`, for which the zone of inhibition at 5000 µg/mL with Candida albicans amounted to 17 mm; in the assay on Escherichia coli [1] it was 16 mm; in the assay with Staphylococcus aureus [3], 17 mm.
With `Clc1ncnc2c1cc(-c1ccccc1)n2-c1ccccc1`, the figures for the zone of inhibition at 5000 µg/mL in the assay on Candida albicans, in the assay on Escherichia coli [1] and in the assay on Staphylococcus aureus [3] were 16.5 mm, 14 mm and 13 mm, respectively.
For `Clc1ncnc2c1cc(-c1ccc(Br)cc1)n2-c1ccccc1` the same measures were 17 mm, 17 mm and 16 mm.
For `Clc1ccc(-c2cc3c(Cl)ncnc3n2-c2ccccc2)cc1` the same measures were 12 mm, 13 mm and 12 mm.
For `Cc1ccc(-c2cc3c(Cl)ncnc3n2-c2ccccc2)cc1` the same measures were 16 mm, 13 mm and 12 mm.
As to `Fc1ccc(-c2cc3c(Cl)ncnc3n2-c2ccccc2)cc1`, the zone of inhibition at 5000 µg/mL stood at 15 mm in the assay with Candida albicans, 13 mm with Escherichia coli [1] and 15 mm in the assay with Staphylococcus aureus [3].
For the compound `NNc1ncnc2c1cc(-c1ccccc1)n2-c1ccccc1`, the zone of inhibition at 5000 µg/mL turned out to be 31 mm in the assay on Candida albicans, 18 mm in the assay on Escherichia coli [1] and 27 mm in the assay with Staphylococcus aureus [3]. The MIC in the assay with Escherichia coli [2] was 2500 µg/mL (≈ 8.3 mM); against Staphylococcus aureus [4], 620 µg/mL (≈ 2.06 mM).
Consider `NNc1ncnc2c1cc(-c1ccc(Br)cc1)n2-c1ccccc1`, for which the figures for the zone of inhibition at 5000 µg/mL in the assay on Candida albicans, with Escherichia coli [1] and with Staphylococcus aureus [3] were 23 mm, 15 mm and 25 mm, respectively. In the assay on Staphylococcus aureus [4], this compound gave a minimum inhibitory concentration (MIC) of 620 µg/mL (≈ 1.63 mM).
For `NNc1ncnc2c1cc(-c1ccc(Cl)cc1)n2-c1ccccc1`, the zone of inhibition at 5000 µg/mL in the assay with Candida albicans stood at 19 mm; with Escherichia coli [1], 16 mm; with Staphylococcus aureus [3] it was 17 mm.
For `Cc1ccc(-c2cc3c(NN)ncnc3n2-c2ccccc2)cc1` the same measures were 17 mm, 13 mm and 14 mm.
As to `NNc1ncnc2c1cc(-c1ccc(F)cc1)n2-c1ccccc1`, the results for the zone of inhibition at 5000 µg/mL in the assay on Candida albicans, in the assay on Escherichia coli [1] and with Staphylococcus aureus [3] were 32 mm, 20 mm and 31 mm, respectively. Further, the MIC was 1250 µg/mL (≈ 3.91 mM) in the assay with Escherichia coli [2] and 310 µg/mL (≈ 0.971 mM) against Staphylococcus aureus [4].
As to `c1ccc(-c2cc3c(ncn4nnnc34)n2-c2ccccc2)cc1`, the zone of inhibition at 5000 µg/mL was 17 mm in the assay on Candida albicans, 16 mm in the assay with Escherichia coli [1] and 16 mm with Staphylococcus aureus [3].
Consider `Brc1ccc(-c2cc3c(ncn4nnnc34)n2-c2ccccc2)cc1`, for which the results for the zone of inhibition at 5000 µg/mL in the assay with Candida albicans, with Escherichia coli [1] and with Staphylococcus aureus [3] were 17 mm, 15 mm and 16 mm, respectively.
As to `Clc1ccc(-c2cc3c(ncn4nnnc34)n2-c2ccccc2)cc1`, the zone of inhibition at 5000 µg/mL worked out at 17 mm in the assay on Candida albicans, 15 mm in the assay on Escherichia coli [1] and 14 mm in the assay with Staphylococcus aureus [3].
Regarding `Fc1ccc(-c2cc3c(ncn4nnnc34)n2-c2ccccc2)cc1`, in the assay with Candida albicans, the zone of inhibition at 5000 µg/mL amounted to 11 mm.
Regarding `Nc1ncnc2c1cc(-c1ccccc1)n2-c1ccccc1`, the figures for the zone of inhibition at 5000 µg/mL in the assay with Candida albicans, in the assay with Escherichia coli [1] and in the assay with Staphylococcus aureus [3] were 20 mm, 14 mm and 15 mm, respectively.
Consider `Nc1ncnc2c1cc(-c1ccc(Cl)cc1)n2-c1ccccc1`, for which the zone of inhibition at 5000 µg/mL in the assay on Candida albicans was 16 mm; in the assay on Escherichia coli [1], 16 mm; in the assay on Staphylococcus aureus [3], 17 mm.
In the case of `Cc1ccc(-c2cc3c(N)ncnc3n2-c2ccccc2)cc1`, the zone of inhibition at 5000 µg/mL in the assay on Candida albicans worked out at 25 mm; in the assay with Escherichia coli [1], 14 mm; with Staphylococcus aureus [3] it was 23 mm. In addition, 2500 µg/mL (≈ 8.32 mM) was the least that counted as inhibitory with Staphylococcus aureus [4] (MIC).
For `C/C=N\c1ncnc2c1cc(-c1ccccc1)n2-c1ccccc1` the same measures were 21 mm, 16 mm, 21 mm and 1250 µg/mL (≈ 4 mM).
`C/C=N\c1ncnc2c1cc(-c1ccc(Cl)cc1)n2-c1ccccc1`: the results for the zone of inhibition at 5000 µg/mL in the assay with Candida albicans, in the assay with Escherichia coli [1] and in the assay on Staphylococcus aureus [3] were 17 mm, 16 mm and 17 mm, respectively.
On to `C/C=N/c1ncnc2c1cc(-c1ccc(C)cc1)n2-c1ccccc1`, for which the figures for the zone of inhibition at 5000 µg/mL in the assay with Candida albicans, in the assay on Escherichia coli [1] and in the assay with Staphylococcus aureus [3] were 15 mm, 17 mm and 16 mm, respectively.
Regarding `Nc1nc(N)c2cc(-c3ccccc3)n(-c3ccccc3)c2n1`, the values for the zone of inhibition at 5000 µg/mL with Candida albicans, in the assay on Escherichia coli [1] and with Staphylococcus aureus [3] were 24 mm, 13 mm and 24 mm, respectively. In addition, inhibition of growth in the assay on Staphylococcus aureus [4] (MIC) required 620 µg/mL (≈ 2.06 mM).
As to `Nc1nc(N)c2cc(-c3ccc(Cl)cc3)n(-c3ccccc3)c2n1`, the values for the zone of inhibition at 5000 µg/mL with Candida albicans, in the assay on Escherichia coli [1] and in the assay on Staphylococcus aureus [3] were 23 mm, 14 mm and 24 mm, respectively. It took 1250 µg/mL (≈ 3.72 mM) to inhibit growth in the assay with Staphylococcus aureus [4] (MIC).
Regarding `Cc1nc(N)c2cc(-c3ccc(Cl)cc3)n(-c3ccccc3)c2n1`, the zone of inhibition at 5000 µg/mL came out at 24 mm in the assay on Candida albicans, 14 mm in the assay on Escherichia coli [1] and 25 mm with Staphylococcus aureus [3]. The same compound registered an MIC in the assay with Staphylococcus aureus [4] of 620 µg/mL (≈ 1.85 mM).
Regarding `Cc1ccc(-c2cc3c(N)nc(C)nc3n2-c2ccccc2)cc1`, the results for the zone of inhibition at 5000 µg/mL with Candida albicans, in the assay with Escherichia coli [1] and in the assay with Staphylococcus aureus [3] were 16 mm, 14 mm and 17 mm, respectively.
For `CCO/C=N/c1c(C#N)cc(-c2ccccc2)n1-c1ccccc1` the same measures were 19 mm, 17 mm and 16 mm.
Consider `CCO/C=N/c1c(C#N)cc(-c2ccc(Br)cc2)n1-c1ccccc1`, for which the zone of inhibition at 5000 µg/mL in the assay on Candida albicans came out at 11 mm.
Consider `CCO/C=N/c1c(C#N)cc(-c2ccc(Cl)cc2)n1-c1ccccc1`, for which the zone of inhibition at 5000 µg/mL in the assay with Candida albicans worked out at 11 mm.
Turning to `CCO/C=N/c1c(C#N)cc(-c2ccc(C)cc2)n1-c1ccccc1`, the zone of inhibition at 5000 µg/mL with Escherichia coli [1] was determined as 11 mm.
For the compound `CCO/C=N/c1c(C#N)cc(-c2ccc(F)cc2)n1-c1ccccc1`, the zone of inhibition at 5000 µg/mL amounted to 16 mm in the assay with Candida albicans, 13 mm in the assay with Escherichia coli [1] and 13 mm in the assay with Staphylococcus aureus [3].
As to `N=c1c2cc(-c3ccccc3)n(-c3ccccc3)c2ncn1N`, the zone of inhibition at 5000 µg/mL in the assay with Candida albicans amounted to 23 mm; in the assay with Escherichia coli [1], 16 mm; in the assay on Staphylococcus aureus [3], 21 mm. In the assay on Staphylococcus aureus [4], the lowest concentration to inhibit growth (MIC) was 1250 µg/mL (≈ 4.15 mM).
Consider `CC1(C)S[C@@H]2[C@H](NC(=O)[C@H](N)c3ccccc3)C(=O)N2[C@H]1C(=O)O` [AMPICILLIN], for which the zone of inhibition at 5000 µg/mL in the assay on Escherichia coli [1] and in the assay on Staphylococcus aureus [3] was 9 mm throughout. Moreover, the results for the MIC against Escherichia coli [2] and against Staphylococcus aureus [4] were 1250 µg/mL (≈ 3.58 mM) and 620 µg/mL (≈ 1.77 mM), respectively.
With `OC(Cn1cncn1)(Cn1cncn1)c1ccc(F)cc1F` [FLUCONAZOLE], the zone of inhibition at 5000 µg/mL in the assay on Candida albicans is 26 mm.
Take `CN(C)[C@@H]1C(O)=C(C(N)=O)C(=O)[C@@]2(O)C(O)=C3C(=O)c4c(O)cccc4[C@@](C)(O)[C@H]3C[C@@H]12` [TETRACYCLINE]: the zone of inhibition at 5000 µg/mL with Escherichia coli [1] worked out at 18 mm; in the assay on Staphylococcus aureus [3], 20 mm.
